T cell modulator – T cell immune modulators affecting CD8 T cell-vesicle binding; 2C CD8+ T cell-vesicle binding, flow cytometry; hits give low values; response (vesicle binding), % at 7 µM; AID 2052; 330,000 compounds, 0.068% hits;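 active = response, share of CD8 T cells binding vesicles, and their 90th percentile fluorescence all below set limits, cut at about 80% in these data, passing the limit was not always enough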;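 also: values below 100% mean blocked vesicle binding to the CD8+ T cells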
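material = purified 2C TCR transgenic mouse naive CD8+ T cells | controls = Unloaded micro-vesicles (low), QL9 vesicles with 0.7% DMSO (high) | detection = cytometric PE anti-B7-1 and Alexa647 anti-CD8 signals after 1% paraformaldehyde fixation | incubation = binding step 1.5 h, 37 °C, antibody labelling 20 min, ice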
ALR H2O2 inh – human ALR oxidase inhibition via reduced H2O2; P55789; purified ALR, DTT oxidation, H2O2 HRP-luminol luminescence; inhibition, % (concentration not given with the values); 290,000 compounds, 3.8% hits;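 active = mean replicate inhibition above about 79%, with every replicate also reaching it, limit read from the data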
Target sequence (P55789 whole entry, looked up): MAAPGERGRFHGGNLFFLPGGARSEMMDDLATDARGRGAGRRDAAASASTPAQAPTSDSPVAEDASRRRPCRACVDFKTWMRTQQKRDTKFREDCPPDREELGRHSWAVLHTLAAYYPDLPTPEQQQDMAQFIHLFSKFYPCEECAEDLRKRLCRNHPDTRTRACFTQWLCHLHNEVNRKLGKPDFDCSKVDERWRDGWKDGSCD
N-glyco inh – blocks N-linked glycosylation in D54 reporter cells; reporter increase, % at 12.5 µM; D54 ERlucT glycosylation luciferase reporter, 24 h; percent of 100 nM tunicamycin response; 360,000 compounds, 0.23% hits;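 active = mean luciferase reporter signal, scaled so untreated is 0 and the glycosylation-blocking control 100, at or above a set limit in every replicate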;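 also: luciferase carries N-glycosylation sites so blocking glycosylation raises the light; 0% = median of neutral control wells and 100% = median of 100 nM tunicamycin wells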
Numbers without * were called inactive. The sample as a whole holds a higher share of hits than the screen did.

How did Cc1cccc(C)c1NC(=O)CN(C)C(=O)c1cccc(NS(=O)(=O)c2ccccc2)c1 do in these assays?
T cell modulator: 215; ALR H2O2 inh: 10; N-glyco inh: 0

What do the screens show for `COc1ccc(-c2nnc(SCc3nc4ccccc4c(=O)[nH]3)o2)cc1`?
T cell modulator: 233; N-glyco inh: -2

What do the screens show for `CCOc1ccc(Cc2nnc(SCC(=O)c3ccc(OC)cc3)o2)cc1`?
T cell modulator: 586; ALR H2O2 inh: -1; N-glyco inh: -2

How did COC(=O)c1sc(-c2ccc(C(C)(C)C)cc2)cc1NC(=O)CSCC(=O)O do in these assays?
T cell modulator: 476; ALR H2O2 inh: 98*; N-glyco inh: -1

How did COCCCn1c(=S)[nH]c2sc3c(c2c1=O)CCCS3 do in these assays?
T cell modulator: 146; ALR H2O2 inh: 99*; N-glyco inh: 3

How did COC(=O)CNc1c(-c2ccccc2)nc2ccc(Br)cn12 do in these assays?
T cell modulator: 172; ALR H2O2 inh: 99*; N-glyco inh: 2

How did O=C(/C=C/c1c(F)cccc1Cl)Nc1ccncc1 do in these assays?
T cell modulator: 449; N-glyco inh: 0

How did Cc1oc(-c2ccccc2F)nc1CS(=O)CC(=O)NCc1ccc(Cl)cc1 (stereo not given) do in these assays?
T cell modulator: 194; ALR H2O2 inh: 59; N-glyco inh: 0

How did COC(=O)/C=C/c1ccc2c(c1)OCO2 do in these assays?
T cell modulator: 397; ALR H2O2 inh: -3; N-glyco inh: 0

What do the screens show for `O=C(OCn1ncc(Cl)c(Cl)c1=O)c1ccc(C(F)(F)F)cc1`?
N-glyco inh: 31*

Results for O=C(COC(=O)Cc1ccsc1)Nc1ccc(Br)cc1F ?
T cell modulator: 302; ALR H2O2 inh: 4; N-glyco inh: 0

What do the screens show for `O=C(c1ccccc1)c1ccccc1C(=O)c1ccccc1`?
T cell modulator: 329; ALR H2O2 inh: -10; N-glyco inh: -3

Results for O=C(CSc1nnc(-c2cccnc2)o1)Nc1ccc(Cl)cc1 ?
T cell modulator: 265; ALR H2O2 inh: -23; N-glyco inh: 1

Results for Cc1ccc(S(=O)(=O)NCCc2ccncc2)cc1[N+](=O)[O-] ?
T cell modulator: 170; ALR H2O2 inh: -7; N-glyco inh: 2

Results for COc1ccc(CCNc2ncnc3c2nnn3Cc2ccccc2)cc1OC ?
T cell modulator: 162; N-glyco inh: -4

Results for Cc1ccccc1C(=O)Nc1cccc(C(=O)N/N=C/c2ccc3c(c2)OCO3)c1 ?
T cell modulator: 223; ALR H2O2 inh: -1; N-glyco inh: 10

Results for CCc1oc2ccccc2c1C(=O)c1cc(Br)c(O)c(Br)c1 ?
T cell modulator: 488; ALR H2O2 inh: 98*; N-glyco inh: 5

What do the screens show for `O=C(OC1Cn2c(=O)ccc(=O)n2C1)c1ccc([N+](=O)[O-])cc1`?
T cell modulator: 441; ALR H2O2 inh: -19; N-glyco inh: 1

Results for Cc1ccc(-c2cn3cccnc3n2)cc1NC(=O)c1cccs1 ?
T cell modulator: 265; ALR H2O2 inh: -7; N-glyco inh: 0

How did COc1ccc(C2=NOC(C(=O)Nc3cccc(O)c3)C2)cc1 (stereo not given) do in these assays?
T cell modulator: 52; ALR H2O2 inh: 12; N-glyco inh: -1

Results for Oc1ccc(NC(=S)Nc2ccccc2)cc1 ?
T cell modulator: 84; ALR H2O2 inh: 99*; N-glyco inh: 0

How did CCn1cc(C(=O)N[C@@H](CCSC)C(=O)NCCN2CCOCC2)c(=O)c2cc3c(cc21)OCO3 do in these assays?
T cell modulator: 221; ALR H2O2 inh: 3; N-glyco inh: 1

Results for CCCCn1c(N)c(N(CC(C)C)C(=O)c2cccs2)c(=O)[nH]c1=O ?
T cell modulator: inactive; ALR H2O2 inh: -2; N-glyco inh: 1

What do the screens show for `Cc1nn(CCC#N)c(NC(=O)c2ccccc2)c1P(=O)(Nc1ccc(Br)cc1)N1CCOCC1` (stereo not given)?
T cell modulator: 564; ALR H2O2 inh: -18; N-glyco inh: 1

How did O=C(CN(C(=O)CNC(=O)c1cccs1)c1ccc(F)cc1)NC1CCCC1 do in these assays?
T cell modulator: 209; N-glyco inh: -1

Results for Cc1ccc(CN2CCN(/N=C/c3ccc(O)c(O)c3)CC2)cc1 ?
T cell modulator: 295; ALR H2O2 inh: 79*; N-glyco inh: 0

How did O=C(c1ccc(S(=O)(=O)N2CCOCC2)cc1)N1CCN=C1SCc1cccnc1 do in these assays?
T cell modulator: 251; ALR H2O2 inh: 99*; N-glyco inh: 2

What do the screens show for `NNc1nc(-c2ccccc2)cs1`?
T cell modulator: inactive; ALR H2O2 inh: 99*; N-glyco inh: -1

What do the screens show for `CC(=O)c1sc(NC(=O)CN2C(=O)NC3(CCCC3)C2=O)nc1-c1ccccc1`?
T cell modulator: 416; ALR H2O2 inh: 1; N-glyco inh: 2

How did OCCN1CCN(c2cc(C(F)(F)F)nc3c(F)cccc23)CC1 do in these assays?
T cell modulator: inactive; ALR H2O2 inh: -1; N-glyco inh: -1

What do the screens show for `c1ccc(NNC2=NCCS2)cc1`?
T cell modulator: 296; ALR H2O2 inh: 91*; N-glyco inh: 2

Results for CCN1C(=O)/C(=C2/C=Cc3ccccc3N2CC)SC1=S ?
T cell modulator: 256; ALR H2O2 inh: 99*; N-glyco inh: 0

Results for CCOC(=O)c1sc(=S)n(Cc2ccccc2)c1N ?
T cell modulator: 449; ALR H2O2 inh: 10; N-glyco inh: -2

Results for Cc1ccc(C2C(C(=O)c3ccco3)=C(O)C(=O)N2c2ncccn2)cc1 (stereo not given) ?
T cell modulator: 262; ALR H2O2 inh: 14; N-glyco inh: 0

What do the screens show for `Cc1ccc(CN2CCN(/N=C/c3ccc(C(=O)O)cc3)CC2)cc1`?
T cell modulator: 297; ALR H2O2 inh: 1; N-glyco inh: 0

Results for Cc1cc(C(=O)N2CCN(S(=O)(=O)c3ccccc3)CC2)c(C)o1 ?
T cell modulator: 212; ALR H2O2 inh: 1; N-glyco inh: 0

How did O=C(NC(=S)N1CCCc2ccccc21)c1ccc(Cl)cc1 do in these assays?
T cell modulator: 347; ALR H2O2 inh: 51; N-glyco inh: 1

What do the screens show for `COc1cc(C(=O)NCC(c2cccnc2)N2CCN(c3ccc(F)cc3)CC2)cc(OC)c1OC` (stereo not given)?
T cell modulator: 231; ALR H2O2 inh: 55; N-glyco inh: -1

What do the screens show for `Nc1nc(Nc2ccccc2)nc(NCc2ccccc2)c1[N+](=O)[O-]`?
T cell modulator: 411; ALR H2O2 inh: 86*; N-glyco inh: -8

Results for Oc1cc2ccccc2cc1-c1n[nH]c(=S)o1 ?
T cell modulator: 379; ALR H2O2 inh: 97*

How did Cc1cc(N2CCOCC2)nc(N)n1 do in these assays?
T cell modulator: 217; N-glyco inh: 3

How did Cn1ccc(-c2ccccc2)n1 do in these assays?
T cell modulator: 148; ALR H2O2 inh: -5; N-glyco inh: 4

What do the screens show for `c1ccc(NCCCNc2ccccc2)cc1`?
T cell modulator: 620; ALR H2O2 inh: 98*; N-glyco inh: -1

How did CCc1nc2c(OCc3ccc(C(=O)OC)cc3)cccn2c1N(C)C(=O)c1ccc(C)cc1 do in these assays?
N-glyco inh: 1

Results for CN(C)c1ccc(N=Nc2cccc3ccoc23)cc1 ?
T cell modulator: 212; ALR H2O2 inh: 86*; N-glyco inh: -6

From PubChem BioAssay
